Key:
DU-145 = experiment: Antiproliferative activity against human DU145 cells after 72 hrs by MTT assay; assay type: functional, cell-based; settings: DU-145, 72 h
HepG2 [1] = experiment: Antiproliferative activity against human HepG2 cells after 72 hrs by MTT assay; assay type: functional, cell-based; settings: HepG2, 72 h
SH-SY5Y = experiment: Antiproliferative activity against human SH-SY5Y cells after 72 hrs by MTT assay; assay type: functional, cell-based
MCF7 = experiment: Antiproliferative activity against human MCF7 cells after 72 hrs by MTT assay; assay type: functional, cell-based; settings: MCF7, 72 h
A549 = experiment: Antiproliferative activity against human A549 cells after 72 hrs by MTT assay; assay type: functional, cell-based; settings: A549, 72 h
HepG2 [2] = experiment: Cytotoxicity against human HepG2 cells at 40 uM after 48 hrs by LDH release assay (reference value: 100%); assay type: functional
Procedure, shortened: (§1)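 HepG2 seeded at 1.0 × 10^5 cells/well, grown 24 h at 37 °C in 5% CO2, then dosed for 48 h. LDH in supernatant read on plate reader per kit. Maximal release (100% cytotoxicity) came from lysis with 2% (V/V) lysate for 1 h at 37 °C; medium-only cells served as natural release. Triplicate, three independent runs.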

HepG2 [3] = experiment: Cytotoxicity against human HepG2 cells at 10 uM after 48 hrs by LDH release assay (reference value: 100%); assay type: functional
Procedure, shortened: (§2)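 LDH release. HepG2 cells at 1.0 × 10^5/well were incubated 24 h at 37 °C, then treated at 2.5–40 µM for 48 h. Cells lysed with 2% lysate for 1 h gave the full-release (100%) reference; medium-only cells were the low control. LDH in the supernatant was measured per kit. Triplicates, three independent repeats.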

HepG2 [4] = experiment: Cytotoxicity against human HepG2 cells at 5 uM after 48 hrs by LDH release assay (reference value: 100%); assay type: functional; procedure, shortened: as §1
HepG2 [5] = experiment: Cytotoxicity against human HepG2 cells at 2.5 uM after 48 hrs by LDH release assay (reference value: 100%); assay type: functional; procedure, shortened: as §2
HepG2 [6] = experiment: Cytotoxicity against human HepG2 cells at 20 uM after 48 hrs by LDH release assay (reference value: 100%); assay type: functional; procedure, shortened: as §2

Structure (SMILES) | IC50 (DU-145) | IC50 (HepG2 [1]) | IC50 (SH-SY5Y) | IC50 (MCF7) | IC50 (A549) | Activity (HepG2 [2]) | Activity (HepG2 [3]) | Activity (HepG2 [4]) | Activity (HepG2 [5]) | Activity (HepG2 [6])
COc1cc2c(Nc3ccc(C#N)cc3)ncnc2cc1OCCCN(CCO)Cc1ccccc1 | > 100 µM | > 100 µM | > 100 µM | > 100 µM | 47.4 µM | – | – | – | – | –
COc1cc2c(Nc3ccc(C#N)cc3)ncnc2cc1OCCCN1CCC(CO)CC1 | 53.2 µM | 61.8 µM | 21.6 µM | 35.1 µM | > 100 µM | – | – | – | – | –
COc1cc2c(Nc3ccc(C#N)cc3)ncnc2cc1OCCCN1CCOCC1 | 98.2 µM | 0.77 µM | > 100 µM | > 100 µM | 59.4 µM | – | – | – | – | –
COc1cc2c(Nc3ccc(C#N)cc3)ncnc2cc1OCCCN1CCCCC1CCO (stereo not given) | > 100 µM | > 100 µM | > 100 µM | > 100 µM | > 100 µM | – | – | – | – | –
COc1cc2c(Nc3ccc(C#N)cc3)ncnc2cc1OCCCN(C)Cc1ccccc1 | > 100 µM | > 100 µM | > 100 µM | > 100 µM | > 100 µM | – | – | – | – | –
COc1cc2ncnc(Nc3ccc(F)c(Cl)c3)c2cc1OCCCN1CCOCC1 [GEFITINIB] | – | – | – | – | – | 47.62% | 45.36% | 48.69% | 42.08% | 45.24%
COc1cc2c(Nc3ccc(C#N)cc3)ncnc2cc1OCCCN1CCN(C)CC1 | 46.5 µM | 13.8 µM | 13 µM | 71.1 µM | 48.8 µM | – | – | – | – | –
COc1cc2c(Nc3ccc(C#N)cc3)ncnc2cc1OCCCN1CCC(O)CC1 | 74.9 µM | 67.9 µM | > 100 µM | > 100 µM | 29.9 µM | – | – | – | – | –
COc1cc2c(Nc3ccc(C#N)cc3)ncnc2cc1OCCCN1CCN(CCO)CC1 | 29.3 µM | 28.1 µM | 36.8 µM | 25.2 µM | 9.82 µM | – | – | – | – | –
COc1cc2c(Nc3ccccc3C#N)ncnc2cc1OCCCN1CCOCC1 | 68.5 µM | 3.68 µM | > 100 µM | 98.4 µM | 46.8 µM | – | – | – | – | –
COc1cc2c(Nc3ccc(C#N)cc3)ncnc2cc1OCCCN1CCc2ccccc2C1 | > 100 µM | > 100 µM | > 100 µM | > 100 µM | > 100 µM | – | – | – | – | –
CCOC(=O)C1CCN(CCCOc2cc3ncnc(Nc4ccc(C#N)cc4)c3cc2OC)CC1 | 52.3 µM | 57.7 µM | 47.2 µM | 34.9 µM | 89.9 µM | – | – | – | – | –
CCN1CCN(CCCOc2cc3ncnc(Nc4ccc(C#N)cc4)c3cc2OC)CC1 | 34.4 µM | 9.58 µM | 5.44 µM | 29.9 µM | 16 µM | – | – | – | – | –
COc1cc2c(Nc3cccc(C#N)c3)ncnc2cc1OCCCN1CCOCC1 | 77.8 µM | 1.89 µM | > 100 µM | > 100 µM | 65.5 µM | – | – | – | – | –
COc1cc2c(Nc3ccc(C#N)cc3)ncnc2cc1OCCCN(C)C | 35.2 µM | > 100 µM | 34.9 µM | 45 µM | 60.5 µM | – | – | – | – | –
CCN(CC)CCCOc1cc2ncnc(Nc3ccc(C#N)cc3)c2cc1OC | 68.9 µM | 59.4 µM | > 100 µM | > 100 µM | 50.6 µM | – | – | – | – | –

Continued by falling IC50 (DU-145), values first:

IC50 (DU-145) | IC50 (HepG2 [1]) | IC50 (SH-SY5Y) | IC50 (MCF7) | IC50 (A549) | Structure (SMILES) | Activity (HepG2 [2]) | Activity (HepG2 [3]) | Activity (HepG2 [4]) | Activity (HepG2 [5]) | Activity (HepG2 [6])
29.1 µM | 29.5 µM | 11.2 µM | 44.8 µM | 37 µM | COc1cc2c(Nc3cccc(C#N)c3)ncnc2cc1OCCCN1CCCCC1 | – | – | – | – | –
28.3 µM | 33.6 µM | 24.3 µM | 31 µM | 42.4 µM | COc1cc2c(Nc3ccc(C#N)cc3)ncnc2cc1OCCCN1CCC(N(C)C)CC1 | – | – | – | – | –
24.4 µM | 20.7 µM | 18.8 µM | 35.1 µM | 23.5 µM | COc1cc2c(Nc3ccc(C#N)cc3)ncnc2cc1OCCCN1CCCCC1 | – | – | – | – | –
22.9 µM | 12.6 µM | 31.6 µM | 22.9 µM | 25.4 µM | COc1cc2c(Nc3ccc(C#N)cc3)ncnc2cc1OCCCN1CCN(c2ccncc2)CC1 | – | – | – | – | –
20.2 µM | 40.3 µM | 48.1 µM | 36.8 µM | 26.1 µM | COc1cc2c(Nc3ccc(C#N)cc3)ncnc2cc1OCCCN(CCO)CCO | – | – | – | – | –
19.4 µM | 26.4 µM | 32.4 µM | 17.8 µM | 23.4 µM | COc1cc2c(Nc3ccccc3C#N)ncnc2cc1OCCCN1CCN(C)CC1 | – | – | – | – | –
19.1 µM | 18.2 µM | 10.6 µM | 33.9 µM | 39.9 µM | COc1cc2c(Nc3cccc(C#N)c3)ncnc2cc1OCCCN1CCCC1 | – | – | – | – | –
18.7 µM | 24.5 µM | 28.9 µM | 16.2 µM | 21.8 µM | COc1cc2c(Nc3ccccc3C#N)ncnc2cc1OCCCN1CCCC1 | – | – | – | – | –
18.2 µM | 13.7 µM | 6.27 µM | 19.9 µM | 18.7 µM | CCN1CCN(CCCOc2cc3ncnc(Nc4cccc(C#N)c4)c3cc2OC)CC1 | – | – | – | – | –
17.7 µM | 18.2 µM | 7.33 µM | 24.4 µM | 18.7 µM | COc1cc2c(Nc3cccc(C#N)c3)ncnc2cc1OCCCN1CCC(C)CC1 | – | – | – | – | –
17.4 µM | 45.2 µM | 83.7 µM | 41.4 µM | 29 µM | COc1cc2c(Nc3ccc(C#N)cc3)ncnc2cc1OCCCN(C)CCO | – | – | – | – | –
16.6 µM | 32.1 µM | 7.9 µM | 43.1 µM | 32.3 µM | COc1cc2c(Nc3ccc(C#N)cc3)ncnc2cc1OCCCN1CCC(C)CC1 | – | – | – | – | –
15.6 µM | 8.84 µM | 9.81 µM | 19.6 µM | 30.7 µM | COc1cc2c(Nc3ccc(C#N)cc3)ncnc2cc1OCCCN1CCC(N2CCCCC2)CC1 | – | – | – | – | –
15.3 µM | 14.2 µM | 13.4 µM | 15.2 µM | 14.7 µM | COc1cc2c(Nc3ccccc3C#N)ncnc2cc1OCCCN1CCCCC1 | – | – | – | – | –
14.4 µM | 20.9 µM | 8.08 µM | 16.2 µM | 21.8 µM | COc1cc2c(Nc3ccc(C#N)cc3)ncnc2cc1OCCCN1CCCC1 | – | – | – | – | –
12.1 µM | 18.3 µM | 6.89 µM | 23.1 µM | 27.7 µM | COc1cc2c(Nc3cccc(C#N)c3)ncnc2cc1OCCCN1CCN(C)CC1 | – | – | – | – | –
11.9 µM | 4.03 µM | 29 µM | 31.9 µM | 22.7 µM | COc1cc2c(Nc3ccccc3C#N)ncnc2cc1OCCCN1CCC(C)CC1 | – | – | – | – | –
5.87 µM | 2.11 µM | 12.6 µM | 9.07 µM | 6.91 µM | CCN1CCN(CCCOc2cc3ncnc(Nc4ccccc4C#N)c3cc2OC)CC1 | – | – | – | – | –

Source: ChEMBL document CHEMBL4130355, “Development of a series of novel 4-anlinoquinazoline derivatives possessing quinazoline skeleton: Design, synthesis, EGFR kinase inhibitory efficacy, and evaluation of anticancer activities in vitro” (Eur J Med Chem, 2017)
